Screening data: PubChem BioAssay, Broad Institute
S100A4 MyoIIA = inhibitors of S100A4-myosin IIA peptide binding, primary screen, biochemical, fluorescence polarization, TAMRA-MyoIIA peptide. Protein S100-A4 (Homo sapiens), P26447. inhibition, % at 10.7 µM. hit rate 0.14% among 360,000. AID 652163, 2013;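 active = mean inhibition of at least 70% across replicates, with every replicate also reaching that level; inconclusive = mean inhibition reaches 70% but some replicates fall short; inactive = mean inhibition below 70%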
Target sequence (P26447 whole entry, looked up): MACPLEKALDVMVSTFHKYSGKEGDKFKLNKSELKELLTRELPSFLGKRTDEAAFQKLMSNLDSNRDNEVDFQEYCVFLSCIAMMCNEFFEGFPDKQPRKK
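System – human S100A4 monomer protein, biochemical binding assay · Buffer or medium – Calcium-containing HEPES buffer, pH 7.2 · Timing – 5 min between mix addition and reading · Also added – TAMRA-labelled myosin IIA heavy-chain peptide probe, 5 nM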
E-selectin induc = E-selectin induction in HUVECs, primary screen, imaging, HUVEC, immunofluorescence imaging, single point | P16581 | normalized: neutral wells 0, TNF-alpha wells 100 | activation, % at 7.58 µM | hit rate 0.37% among 260,000;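 active = mean E-selectin-positive cell signal at least 10% of the positive control, reached in at least 60% of replicates, without over 20% cell loss; inconclusive = no rule given, readout overlaps actives, possibly toxicity-flagged; inactive = the rest, including those meeting only one limit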
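System: HUVEC, human umbilical vein endothelial cells; quantity: 3,000 cells/well; buffer or medium: EGM-2 medium, gelatin-coated wells; dosing: single-point compound dose; detection: immunofluorescence imaging; evaluation: % PE-positive cells; benchmarks: TNF-alpha, DMSO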
CFTR F508del cor = F508del CFTR correction, initial screen, CFBE line, single point | CFBE cells, YFP halide quenching; stimulated with forskolin plus potentiator P3; % fluorescence drop versus neutral controls | activity (quench increase), % at 7.58 µM | hit rate 0.36% among 350,000 | AID 720511, 2013;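 active = mean added fluorescence quench of at least 8% versus neutral control, with both replicates also reaching 8%; inconclusive = only one of the mean or replicate conditions met; inactive = mean below 8% and not both replicates reaching 8%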;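 also: cells transiently co-express mutant CFTR-F508del with the halide-sensitive YFP; corrector assay measuring rescue of mutant channel to the surface after 24 h compound exposure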
FGF22 binding = binders of human FGF22 protein, primary screen, FGF22 synaptogenesis inhibitor project, biophysical, thermal shift, single point; AID 651658, 2012; recombinant FGF22 thermal shift, SYPRO orange fluorescence; percent of sucrose octasulfate shift, DMSO zero; Fibroblast growth factor 22 (Homo sapiens), Q9HCT0; hit rate 1.5% among 340,000; activity (Tm shift, normalised), % at 9.99 µM;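 active = mean Tm shift, scaled 0 neutral to 100 positive control, at about 1.3% or above, every replicate too, limit read from the data; inconclusive = no clear call, values can overlap the other calls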
Target sequence (Q9HCT0 whole entry, looked up): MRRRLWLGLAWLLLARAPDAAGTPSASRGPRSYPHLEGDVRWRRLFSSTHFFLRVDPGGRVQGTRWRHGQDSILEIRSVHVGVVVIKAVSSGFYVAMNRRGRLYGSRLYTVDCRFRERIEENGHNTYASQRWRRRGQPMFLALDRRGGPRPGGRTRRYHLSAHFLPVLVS
HIV Env fusion = inhibitors of HIV-1 Env-driven cell-cell fusion, primary screen, HeLa-JRFL effector, CEM21 target cells, luciferase; inhibition, % at 12.3 µM; hit rate 1.1% among 360,000; AID 651610, 2012;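 active = mean replicate inhibition score of at least 50 and every replicate individually at or above 50; inconclusive = only one of the two criteria met; inactive = mean below 50 and not all replicates reaching 50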;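 also: 0% = plate neutral controls and 100% = maraviroc near 300 nM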
* hit, by the source's call; [ ] = remark or other dose. Most compounds without a hit are left out; they make up all but 2.7% or so of the library.

Screening Cc1noc(C)c1NC(=O)N(C)C[C@H]1OCCCC[C@@H](C)Oc2ccc(NC(=O)NC(C)C)cc2C(=O)N([C@H](C)CO)C[C@H]1C returned S100A4 MyoIIA 2, E-selectin induc 0, CFTR F508del cor 3, FGF22 binding 0 and HIV Env fusion -31[16.7 µM].
`CCOC(=O)C1(Cc2ccccc2)CCN(Cc2csc(C(C)=O)c2)CC1` gave S100A4 MyoIIA -5, E-selectin induc 1, CFTR F508del cor -1, FGF22 binding 44* and HIV Env fusion -1.
For Cc1ccc(C(O)(c2ccccc2)c2ccccc2C(C)N(C)C)c(C)c1 (configuration not stated) the results were HIV Env fusion 79*.
For COc1ccc(NC(=O)c2cc([N+](=O)[O-])ccc2O)cc1 the results were S100A4 MyoIIA -2, CFTR F508del cor 0 and HIV Env fusion 83*.
For C[C@H](CO)N1C[C@H](C)[C@@H](CN(C)Cc2ccncc2)Oc2ccc(NC(=O)CCC(F)(F)F)cc2CC1=O the results were S100A4 MyoIIA 8, E-selectin induc -5, CFTR F508del cor -3, FGF22 binding 0 and HIV Env fusion -14[16.7 µM].
Screening CCC(=O)Nc1ccc2c(c1)OC[C@H](C)N(Cc1cncnc1)C[C@@H](C)[C@@H](OC)CN(C)C2=O returned S100A4 MyoIIA -10, E-selectin induc 0, CFTR F508del cor 1 and FGF22 binding 0.
Screening Cc1noc(C)c1S(=O)(=O)N(C)C[C@@H]1Oc2ccc(NC(=O)NC3CCCCC3)cc2CC(=O)N([C@H](C)CO)C[C@@H]1C returned S100A4 MyoIIA 6, E-selectin induc -3, CFTR F508del cor -3, FGF22 binding 0 and HIV Env fusion 78*[16.7 µM].
Screening CC(C)(C)NC(=O)C(c1ccc(-c2ccccc2)cc1)N(C[C@H]1CC[C@@H]([C@@H]2CC[C@H](CO)O2)O1)C(=O)c1ccc2ccccc2c1 (some centres not stated) returned S100A4 MyoIIA -4, CFTR F508del cor -1, FGF22 binding 0 and HIV Env fusion -184.
Screening O=C(Nc1ccc2snnc2c1)N1CCN(c2ccccc2)CC1 returned HIV Env fusion 4.
Screening COc1cc(OC)cc(-c2cc3nc(C)c(CCC(=O)NC(C)CCc4ccco4)c(C)n3n2)c1 (configuration not stated) returned HIV Env fusion 13.
Screening CN(Cc1ccc(F)cc1)C(=O)c1cccc(S(=O)(=O)N2CCN(c3ccc(F)cc3)CC2)c1 returned S100A4 MyoIIA -1, E-selectin induc 0, CFTR F508del cor 1, FGF22 binding 0 and HIV Env fusion 57*.
Nc1c(C(=O)c2ccco2)oc2ccccc12 was read as S100A4 MyoIIA 2, E-selectin induc 0, CFTR F508del cor 14*, FGF22 binding 0 and HIV Env fusion -24.
For CCC(=O)Nc1ccc2c(c1)C(=O)N(C)C[C@@H](OC)[C@H](C)CN(CC1CCCCC1)[C@@H](C)CO2 the results were S100A4 MyoIIA -9, E-selectin induc 0, CFTR F508del cor 1 and FGF22 binding 0.
C[C@@H]1CN([C@H](C)CO)C(=O)c2cc(C#Cc3ccncc3)cnc2O[C@@H]1CN(C)S(=O)(=O)c1ccccc1F was read as S100A4 MyoIIA 10, CFTR F508del cor 2, FGF22 binding 0 and HIV Env fusion 60*[16.7 µM].
`CC(C)NC(=O)N(C)C[C@H]1OCCCC[C@H](C)Oc2ccc(NC(=O)C3CCCCC3)cc2C(=O)N([C@H](C)CO)C[C@H]1C` gave S100A4 MyoIIA 2, CFTR F508del cor 1, FGF22 binding 0 and HIV Env fusion 2[16.7 µM].
Screening Cc1ccc(SCC(=O)OCC(=O)NCCC2=CCCCC2)cc1 returned S100A4 MyoIIA 1, E-selectin induc 0, CFTR F508del cor -1, FGF22 binding 0 and HIV Env fusion 2.
Screening Cc1cc2nncn2c2ccccc12 returned HIV Env fusion -355.
For C[C@H](NC(=O)C[C@@H]1C=C[C@H](NC(=O)CN2CCOCC2)[C@@H](CO)O1)c1ccccc1 the results were S100A4 MyoIIA 39, E-selectin induc 9, CFTR F508del cor -1, FGF22 binding -1 and HIV Env fusion 5[16.7 µM].
Screening COC(=O)[C@@H]1CCCN1C(=O)CCc1nnc(CCC2CCCCC2)o1 returned S100A4 MyoIIA -7, CFTR F508del cor 1, FGF22 binding 43* and HIV Env fusion -56.
Screening COCCNC(=O)/C(C#N)=C/c1ccc(O)c([N+](=O)[O-])c1 returned S100A4 MyoIIA -2, CFTR F508del cor 0, FGF22 binding 43* and HIV Env fusion -17.
C[C@@H]1CN([C@H](C)CO)S(=O)(=O)c2ccc(C#Cc3cccc(F)c3)cc2O[C@@H]1CN(C)C(=O)NC1CCCCC1 was read as S100A4 MyoIIA -7, E-selectin induc 0, CFTR F508del cor 10*, FGF22 binding 0 and HIV Env fusion 14[16.7 µM].
Screening O=C(CN1N=C(C(F)(F)F)CC1(O)c1ccc([N+](=O)[O-])cc1)c1ccccc1 (configuration not stated) returned HIV Env fusion -167.
CN1C(=O)c2cc(NC(=O)c3cscn3)ccc2OC[C@@H]2O[C@H](CC(=O)NCc3ccc(Cl)c(Cl)c3)CC[C@H]21 was read as S100A4 MyoIIA 3, E-selectin induc 0, CFTR F508del cor 1, FGF22 binding 0 and HIV Env fusion 58*[16.7 µM].
Screening O=C1NC[C@@H](CCCCN2C[C@H](Cc3ccccc3)N(CCC3CCCCC3)C(=O)C2=O)N(CCc2ccccc2)C1=O returned S100A4 MyoIIA -1, E-selectin induc 1, CFTR F508del cor -1, FGF22 binding 0 and HIV Env fusion 1.
O=C(C1=C[C@@H](c2ccc(Br)cc2)C[C@@H](OCCCCO)O1)N1CCCCCCC1 was read as S100A4 MyoIIA 1, CFTR F508del cor 0, FGF22 binding 0 and HIV Env fusion -1[16.7 µM].
For COc1ccc(C2CCc3cc4c(cc3C2=NO)OCO4)cc1OC (configuration not stated) the results were S100A4 MyoIIA -1, E-selectin induc 0, CFTR F508del cor 4 and FGF22 binding 43*.
CN(C)C(=O)c1ccc(-c2ccc3c(c2)[C@H]2[C@H](CCN2C(=O)c2ccccn2)[C@H](CO)N3)cc1 was read as E-selectin induc 0, CFTR F508del cor -1 and FGF22 binding 0.
CCCNC(=O)C[C@H]1CC[C@@H]2[C@H](COC[C@H](O)CN2C(=O)CC)O1 was read as S100A4 MyoIIA -1, E-selectin induc 0, CFTR F508del cor -2 and FGF22 binding 0.
Screening Cc1ccc2c(c1)C(c1ccccc1)N(C(=O)c1c(F)cccc1Cl)CC(=O)N2 (configuration not stated) returned S100A4 MyoIIA -4, CFTR F508del cor 1, FGF22 binding 0 and HIV Env fusion 59*.
